For six compounds, MIC, IC50 and Activity results are on record in ChEMBL document CHEMBL1146523, “Antimalarial dihydroisocoumarins produced by Geotrichum sp., an endophytic fungus of Crassocephalum crepidioides” (J Nat Prod, 2003).

The subject of experiment [1] is Mycobacterium tuberculosis. In words: Antimycobacterial activity against Mycobacterium tuberculosis H37Ra by microplate alamar blue assay. Format: functional. The procedure, abridged:
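Growth inhibition of M. tuberculosis H37Ra in the Microplate Alamar Blue Assay. MIC read-out, with isoniazid and kanamycin sulfate as standard drugs.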

Experiment [2] relates to Plasmodium falciparum. Put plainly: Antimalarial activity against multidrug-resistant Plasmodium falciparum K1. In kind it is functional, organism-based. The procedure, abridged:
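Multidrug-resistant P. falciparum K1 kept in continuous culture (Trager–Jensen). In vitro activity measured by the microculture radioisotope technique (Desjardins). IC50 read-out, with chloroquine diphosphate as the standard.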

The subject of experiment [3] is Candida albicans. In words: Antifungal activity against Candida albicans. In kind it is functional, organism-based. The procedure, abridged:
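Candida albicans growth inhibition measured by a colorimetric method. IC50 read-out, with amphotericin B as the standard drug.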

In brackets after ≈: the same amount, converted by molar mass. Activity calls are given as the source filed them.

As a reminder, the MIC is the smallest concentration in the dilution series that meets the test's criterion for growth inhibition. A low value points to a more susceptible organism. Regarding `NC[C@H]1O[C@H](O[C@H]2[C@H](O)[C@@H](O[C@H]3O[C@H](CO)[C@@H](O)[C@H](N)[C@H]3O)[C@H](N)C[C@@H]2N)[C@H](O)[C@@H](O)[C@@H]1O.O=S(=O)(O)O` [KANAMYCIN SULFATE], the MIC in experiment [1] is 2.5 µg/mL.

Usually IC50 stands for the concentration needed to halve the response being measured. Low values mean greater potency in that assay, high ones weaker potency in that assay. In turn, `C/C=C/CC[C@@H]1Cc2cc(O)c(CCCC)c(O)c2C(=O)O1` yielded a minimal inhibitory concentration (MIC) in experiment [1] of 25 µg/mL (≈ 82.1 µM). Further, the IC50 worked out at 4.7 µg/mL (≈ 15.4 µM) in experiment [2] and 19 µg/mL (≈ 62.4 µM) in experiment [3].

In experiment [1], `C/C=C/CC[C@@H]1Cc2cc(O)c(C/C=C/C)c(O)c2C(=O)O1` displayed an MIC of 50 µg/mL (≈ 165 µM). Moreover, the outcome in experiment [2] and in experiment [3] was inactive.

With `CCCCC[C@@H]1Cc2cc(O)c(CCCC)c(O)c2C(=O)O1`, the result in experiment [1] was inactive. Besides, the IC50 in experiment [2] turned out to be 2.6 µg/mL (≈ 8.49 µM); in experiment [3], 33 µg/mL (≈ 108 µM).

In experiment [3], `C[C@@H]1[C@H](O)[C@@H](C)/C=C/C=C/C=C/C=C/C=C/C=C/C=C/[C@H](O[C@@H]2O[C@H](C)[C@@H](O)[C@H](N)[C@@H]2O)C[C@@H]2O[C@](O)(C[C@@H](O)C[C@@H](O)[C@H](O)CC[C@@H](O)C[C@@H](O)CC(=O)O[C@H]1C)C[C@H](O)[C@H]2C(=O)O` [AMPHOTERICIN B] had a half-maximal inhibitory concentration (IC50) of 0.01 µg/mL (≈ 0.0108 µM).

Consider `NNC(=O)c1ccncc1` [ISONIAZID], for which, in experiment [1], the minimal inhibitory concentration (MIC) worked out at 0.05 µg/mL (≈ 0.365 µM).
